Our source for the Activity values is ChEMBL document CHEMBL1151750, “The fourth molybdenum containing enzyme mARC: cloning and involvement in the activation of N-hydroxylated prodrugs” (J Med Chem, 2008).

Holding throughout (assay type): microsomes
Conditions in all cases: Microsome

For assay [1], the target named is T1, Mitochondrial amidoxime-reducing component 1 (Homo sapiens) (UniProt Q5VT66).
T1 sequence (whole entry): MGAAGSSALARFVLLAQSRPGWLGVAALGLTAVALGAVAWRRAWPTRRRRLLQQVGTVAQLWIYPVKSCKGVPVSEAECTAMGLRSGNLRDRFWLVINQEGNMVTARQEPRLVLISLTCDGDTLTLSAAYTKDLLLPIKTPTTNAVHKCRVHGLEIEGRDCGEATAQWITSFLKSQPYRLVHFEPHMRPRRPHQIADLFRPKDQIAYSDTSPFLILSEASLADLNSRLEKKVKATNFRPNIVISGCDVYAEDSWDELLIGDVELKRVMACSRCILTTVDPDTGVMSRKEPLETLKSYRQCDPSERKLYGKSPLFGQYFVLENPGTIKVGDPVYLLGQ
The experiment in a line: Specific activity at molybdenum cofactor/metal-free precursor molybopterin bound human recombinant mARC1 expressed in Escherichia coli TP1000 assessed as reduction to debrisoquine in complete reconstituted system containing microsomal cyt b5, NADH and microsomal NADH cyt b5 reductase per mg of protein at 0.5 mM by HPLC analysis. Put shortly: (§1)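 His6-tagged human mARC1 expressed in E. coli TP1000 (22 °C, IPTG induction, 1 mM sodium molybdate added) and Ni-NTA purified. Assay mix: 100 µg mARC1, 0.05 U pig liver microsomal NADH cyt b5 reductase, 200 pmol microsomal cyt b5, 0.5 mM N-hydroxylated substrate, 1 mM NADH, 100 mM potassium phosphate pH 6.0. Omitted components as stated per line. Aerobic, 37 °C, 3 min preincubation, NADH start, 15 or 20 min, methanol stop. Product quantified by HPLC; mean ± SD, n=4.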

The target in assay [2] is T1, Mitochondrial amidoxime-reducing component 1 (Homo sapiens). The experiment in a line: Specific activity at molybdenum cofactor/metal-free precursor molybopterin bound human recombinant mARC1 expressed in Escherichia coli TP1000 assessed as reduction to benzamidine in reconstituted system containing microsomal cyt b5 and NADH without microsomal NADH cytochrome b5 reductase per mg of protein at 0.5 mM by HPLC analysis. The gist of the method: as §1

For assay [3] the target is unchanged. The experiment in a line: Specific activity at molybdenum cofactor/metal-free precursor molybopterin bound human recombinant mARC1 expressed in Escherichia coli TP1000 assessed as reduction to benzamidine in reconstituted system containing NADH and microsomal NADH cyt b5 reductase without microsomal cytochrome b5 per mg of protein at 0.5 mM by HPLC analysis. Put shortly: as §1

For assay [4] the target is unchanged. As to the kind of experiment: Specific activity at molybdenum cofactor/metal-free precursor molybopterin bound human recombinant mARC1 expressed in Escherichia coli TP1000 assessed as reduction to benzamidine in complete reconstituted system containing microsomal cyt b5, NADH and microsomal NADH cyt b5 reductase per mg of protein at 0.5 mM by HPLC analysis. The gist of the method:
as §1

Assay [5] shares this target. As to the kind of experiment: Specific activity at molybdenum cofactor/metal-free precursor molybopterin bound human recombinant mARC1 expressed in Escherichia coli TP1000 assessed as reduction to guanabenz in complete reconstituted system containing microsomal cyt b5, NADH and microsomal NADH cyt b5 reductase per mg of protein at 0.5 mM by HPLC analysis. Put shortly: as §1

The target is the same in assay [6]. The experiment in a line: Specific activity at molybdenum cofactor/metal-free precursor molybopterin bound human recombinant mARC1 expressed in Escherichia coli TP1000 assessed as reduction to diminazene in complete reconstituted system containing microsomal cyt b5, NADH and microsomal NADH cyt b5 reductase per mg of protein at 0.5 mM by HPLC analysis. The gist of the method: as §1

The target is the same in assay [7]. The experiment in a line: Specific activity at molybdenum cofactor/metal-free precursor molybopterin bound human recombinant mARC1 expressed in Escherichia coli TP1000 assessed as reduction to diminazene monoamidoxime in complete reconstituted system containing microsomal cyt b5, NADH and microsomal NADH cyt b5 reductase per mg of protein at 0.5 mM by HPLC analysis. Put shortly: as §1

Assay [8] shares this target. The experiment in a line: Specific activity at molybdenum cofactor/metal-free precursor molybopterin bound human recombinant mARC1 expressed in Escherichia coli TP1000 assessed as reduction to melagatran in complete reconstituted system containing microsomal cyt b5, NADH and microsomal NADH cyt b5 reductase per mg of protein at 0.5 mM by HPLC analysis. Put shortly: as §1

Assay [9] shares this target. As to the kind of experiment: Specific activity at molybdenum cofactor/metal-free precursor molybopterin bound human recombinant mARC1 expressed in Escherichia coli TP1000 assessed as reduction to pentamidine in complete reconstituted system containing microsomal cyt b5, NADH and microsomal NADH cyt b5 reductase per mg of protein at 0.5 mM by HPLC analysis. Put shortly: as §1

For assay [10] the target is unchanged. As to the kind of experiment: Specific activity at molybdenum cofactor/metal-free precursor molybopterin bound human recombinant mARC1 expressed in Escherichia coli TP1000 assessed as reduction to pentamidine monoamidoxime in complete reconstituted system containing microsomal cyt b5, NADH and microsomal NADH cyt b5 reductase per mg of protein at 0.5 mM by HPLC analysis. Put shortly: as §1

For the molecule `N/C(=N\O)N1CCc2ccccc2C1`, the Activity in [1] is 15.9 nmol/min.
For `N/C(=N\O)c1ccccc1`, the Activity was 0.2 nmol/min in assay [2], 0.23 nmol/min in assay [3] and 1.3 nmol/min in assay [4].
For the molecule `N=C(NO)N/N=C/c1c(Cl)cccc1Cl`, in assay [5], the Activity came to 20.4 nmol/min.
In the case of `N/C(=N\O)c1ccc(/N=N/Nc2ccc(/C(N)=N/O)cc2)cc1`, the Activity in assay [6] is 0.05 nmol/min; in assay [7], 4.31 nmol/min.
As to `N/C(=N\O)c1ccc(CNC(=O)[C@@H]2CCN2C(=O)[C@H](NCC(=O)O)C2CCCCC2)cc1`, the Activity in assay [8] was determined as 0.48 nmol/min.
Consider `N=C(N)c1ccc(OCCCCCOc2ccc(/C(N)=N\O)cc2)cc1`, for which the Activity in [9] came to 6.59 nmol/min.
As to `N/C(=N\O)c1ccc(OCCCCCOc2ccc(/C(N)=N/O)cc2)cc1`, the Activity in [10] was found to be 0.56 nmol/min; in [9], 0.49 nmol/min.
